A short description of data set [1]: folding enthalpy; higher = less favourable; fluorescence melt of hairpins on a sequencing array, two-state fit. The note with it: sodium 0.088 M. The procedure, abridged: (§1)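 Cy3 signals were normalised both to pre-quench Cy3 and to control constructs. They came from library hairpins carrying annealed Cy3 and quencher oligos on a sequenced MiSeq flow cell, imaged in 50 mM Na-HEPES pH 8.0, 25 mM NaCl, in 2.5 °C steps up to 60 °C. Bootstrapped two-state fits gave melting temperature and folding enthalpy, and four replicates were combined by inverse variance. Fitted temperatures were then raised by 9.35 °C to match UV melts.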

Data set [2] is described as follows: melting temperature; fluorescence melt of hairpins on a sequencing array, two-state fit, raised by 9.35 °C to match UV melts. Conditions: sodium 0.088 M. The procedure, abridged: as §1

Turning to GCGTGTTCGAAAGAACGC (((..(((....)))))), the folding enthalpy in data set [1] was -14.7 kcal/mol. In data set [2], the Tm came out at 50.5 °C.

Regarding GCGTTACGAAAGTACCGC (((.(((....))).))), in data set [1], the folding enthalpy is -31.3 kcal/mol. Moreover, in data set [2], the Tm was determined as 53.7 °C.

On to GCGTTACGAAAGTACGC (((.(((....)))))), for which the folding enthalpy in data set [1] is -32.2 kcal/mol. Further, the Tm in data set [2] is 61.1 °C.

For the sequence GCGTTACGAAAGTAGCGC (((.(((....))).))), the folding enthalpy in data set [1] is -39.7 kcal/mol. For the same sequence, the Tm in data set [2] was 64.4 °C.

As to GCGTTACGAAAGTATCGC (((.(((....))).))), the folding enthalpy in data set [1] is -47.6 kcal/mol. Also, the Tm in data set [2] worked out at 55.2 °C.

As for GCGTTATACGC ((((...)))), the folding enthalpy in data set [1] is -20.4 kcal/mol. The Tm in data set [2] stood at 61.3 °C.

As for GCGTTATCACGC ((((....)))), in data set [1], the folding enthalpy is -22.5 kcal/mol. Also, the Tm in data set [2] amounted to 50.6 °C.

In the case of GCGTTATGACGC ((((....)))), in data set [1], the folding enthalpy is -25 kcal/mol. In data set [2], the Tm came to 56.2 °C.

Consider GCGTTCAACGC ((((...)))), for which the folding enthalpy in data set [1] was -23.1 kcal/mol. Besides, the Tm in data set [2] turned out to be 56.8 °C.

With GCGTTCATACGC ((((....)))), the folding enthalpy in data set [1] is -21.7 kcal/mol. Further, the Tm in data set [2] amounted to 54.7 °C.

Regarding GCGTTCCTACGC ((((....)))), in data set [1], the folding enthalpy is -25.2 kcal/mol. Also, in data set [2], the Tm was 57.9 °C.

Turning to GCGTTCGAAAGAAACGC ((((((....))).))), the folding enthalpy in data set [1] was -35.3 kcal/mol. The Tm in data set [2] worked out at 56.1 °C.

As to GCGTTCGAAAGAAATCGC ((((((....)))..))), the folding enthalpy in data set [1] was -25 kcal/mol. In addition, in data set [2], the Tm was 35.2 °C.

On to GCGTTCGAAAGAACACGC ((((((....)))..))), for which the folding enthalpy in data set [1] was -22.1 kcal/mol. Further, the Tm in data set [2] was 50.5 °C.

GCGTTCGAAAGAATCCGC ((((((....)))..))): in data set [1], the folding enthalpy is -22 kcal/mol. For the same sequence, the Tm in data set [2] is 35.3 °C.

As to GCGTTCGAAAGAATCGC ((((((....))).))), the folding enthalpy in data set [1] is -33.5 kcal/mol. Also, the Tm in data set [2] was 50.2 °C.

On to GCGTTCGGAAACGAATGC ((.((((....)))).)), for which the folding enthalpy in data set [1] was -42.1 kcal/mol. In addition, the Tm in data set [2] was 58.7 °C.

Regarding GCGTTCGGAAACGAGCGC (((.(((....))).))), in data set [1], the folding enthalpy is -33.6 kcal/mol. Moreover, the Tm in data set [2] amounted to 66 °C.

Take GCGTTCTGACGC ((((....)))): the folding enthalpy in data set [1] is -25.1 kcal/mol. For the same sequence, in data set [2], the Tm stood at 55.3 °C.

With GCGTTGCCACGC ((((....)))), the folding enthalpy in data set [1] was -14.3 kcal/mol. Further, the Tm in data set [2] stood at 53.8 °C.

Regarding GCGTTGCGAAAGCAAAGC ((.((((....)))).)), in data set [1], the folding enthalpy was -30.4 kcal/mol. The Tm in data set [2] is 66 °C.

Take GCGTTGCGAAAGCATTGC ((..(((....)))..)): the folding enthalpy in data set [1] is -17.7 kcal/mol. The Tm in data set [2] is 43.5 °C.

As to GCGTTGCGAAAGCCATGC ((.(.((....)).).)), the folding enthalpy in data set [1] was -25.4 kcal/mol. Also, the Tm in data set [2] worked out at 40.2 °C.

In the case of GCGTTGCGAAAGCGATGC ((.(.((....)).).)), the folding enthalpy in data set [1] is -21.9 kcal/mol. The Tm in data set [2] stood at 57.6 °C.

As to GCGTTGCGAAAGCGTCGC (((..((....))..))), the folding enthalpy in data set [1] is -20.8 kcal/mol. The Tm in data set [2] was found to be 63.6 °C.

GCGTTGCGAAAGCTCCGC (((..((....))..))): in data set [1], the folding enthalpy was -17.9 kcal/mol. The Tm in data set [2] was determined as 54.6 °C.

GCGTTGGAACGC ((((....)))): the folding enthalpy in data set [1] was -16.5 kcal/mol. In addition, the Tm in data set [2] is 52.4 °C.

As for GCGTTGGACGC ((((...)))), in data set [1], the folding enthalpy was -19.5 kcal/mol. For the same sequence, the Tm in data set [2] came out at 52.7 °C.

On to GCGTTGGGAAACCAGCGC (((.(((....))).))), for which the folding enthalpy in data set [1] is -45.2 kcal/mol. Further, the Tm in data set [2] was determined as 58.3 °C.

For GCGTTGGGAAACCGACGC ((((.((....)).)))), the folding enthalpy in data set [1] was -40.3 kcal/mol. For the same sequence, the Tm in data set [2] was determined as 64 °C.

On to GCGTTGTTACGC ((((....)))), for which the folding enthalpy in data set [1] was -23.2 kcal/mol. In data set [2], the Tm stood at 54.3 °C.

As to GCGTTTAACGC ((((...)))), the folding enthalpy in data set [1] is -21.4 kcal/mol. In addition, in data set [2], the Tm is 56.6 °C.

For the sequence GCGTTTACGAAAGTACGC (((..(((....)))))), the folding enthalpy in data set [1] is -24.4 kcal/mol. Besides, the Tm in data set [2] was 47.9 °C.

For GCGTTTGGAAACAAATGC ((.((((....)))).)), the folding enthalpy in data set [1] was -47.9 kcal/mol. Besides, in data set [2], the Tm stood at 51.7 °C.

Take GCGTTTGGAAACAGACGC ((((.((....)).)))): the folding enthalpy in data set [1] was -39.4 kcal/mol. Also, the Tm in data set [2] was determined as 52.7 °C.

As for GCTAAAGGAAACTTTGGC ((.((((....)))).)), the folding enthalpy in data set [1] was -30.4 kcal/mol. The Tm in data set [2] turned out to be 41.1 °C.

As to GCTAACACGAAAGTGAGC (((..(((....)))))), in data set [1], the folding enthalpy was -20.2 kcal/mol. Moreover, the Tm in data set [2] was 39.4 °C.

Turning to GCTAACGAAAGTTAAGC ((((((....))).))), the folding enthalpy in data set [1] was -27.1 kcal/mol. The Tm in data set [2] stood at 46.2 °C.

As for GCTAACGAAAGTTACAGC ((((((....)))..))), the folding enthalpy in data set [1] is -18.3 kcal/mol. In addition, the Tm in data set [2] was 35.1 °C.

(Values after the array DNA melting data of Ke et al. (doi:10.1101/2024.01.08.574731).)
